Test results taken from PMC10249106 (ACS Omega, 2023).

Tests used:
HepG2 cells = assay: MTT cytotoxicity assay, HepG2; type: cell-based; settings: Homo sapiens, HepG2, 24 h, read-out: IC50 HePG2
Method in brief: (§1)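 Cells (ATCC via VACSERA) grown in RPMI-1640 with 10% FBS, penicillin 100 units/mL and streptomycin 100 μg/mL, 37 °C, 5% CO2. Seeded at 1.0 × 10^4 cells/well and held 48 h, then exposed to a range of test compound concentrations for 24 h. MTT (5 mg/mL solution) added for 4 h, formazan dissolved in DMSO, absorbance 570 nm. Run in triplicate; IC50 calculated. 5-FU reference.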

MCF-7 cells = assay: MTT cytotoxicity assay, MCF-7; type: cell-based; settings: Homo sapiens, MCF7, 24 h, read-out: IC50 MCF-7
Method in brief: as §1

PC3 cells = assay: MTT cytotoxicity assay, PC3; type: cell-based; settings: Homo sapiens, PC-3, 24 h, read-out: IC50 PC3
Method in brief: as §1

HCT-116 cells = assay: MTT cytotoxicity assay, HCT-116; type: cell-based; settings: Homo sapiens, HCT-116, 24 h, read-out: IC50 HCT-116
Method in brief: as §1

Pim-1 kinase = Pim-1 kinase (Homo sapiens, UniProt P11309); assay: Pim-1 kinase inhibition, luminescent ADP-Glo kinase assay; type: biochemical
Chain of Pim-1 kinase (P11309 whole entry): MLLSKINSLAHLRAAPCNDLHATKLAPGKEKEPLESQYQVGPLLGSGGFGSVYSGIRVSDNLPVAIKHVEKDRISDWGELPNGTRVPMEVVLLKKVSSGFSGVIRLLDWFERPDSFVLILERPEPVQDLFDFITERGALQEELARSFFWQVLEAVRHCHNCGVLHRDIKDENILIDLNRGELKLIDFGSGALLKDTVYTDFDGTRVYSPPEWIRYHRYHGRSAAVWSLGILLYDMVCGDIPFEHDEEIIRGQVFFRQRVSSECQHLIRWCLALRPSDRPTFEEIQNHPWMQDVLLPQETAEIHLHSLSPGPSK

Row | Compound | IC50 (HepG2 cells) | IC50 (MCF-7 cells) | IC50 (PC3 cells) | IC50 (HCT-116 cells) | IC50 (Pim-1 kinase) | fold less potent than quercetagetin (Pim-1 inhibition) (Pim-1 kinase) | times more potent than A (Pim-1 inhibition) (Pim-1 kinase)
1 | COc1ccc(-c2cc(-c3cc4ccccc4nc3Cl)c(C#N)c(Cl)n2)cc1 [4c, 2-Chloro-4-(2-chloroquinolin-3-yl)-6-(4-methoxyphenyl) nicotinonitrile] | 8.02 ± 0.38 µM | 15.7 ± 0.78 µM | 13.6 ± 0.67 µM | 7.15 ± 0.35 µM | 0.61 ± 0.03 µM | – | –
2 | N#Cc1c(-c2cc3ccccc3nc2Cl)cc(-c2cccc(N)c2)[nH]c1=O [3b, 6-(3-Aminophenyl)-4-(2-chloroquinolin-3-yl)-2-oxo-1,2-dihydropyridine-3-carbonitrile] | 12.4 ± 0.59 µM | 42.4 ± 2.13 µM | 18.4 ± 0.89 µM | 30.9 ± 1.52 µM | 0.85 ± 0.04 µM | – | –
3 | N#Cc1c(-c2cc3ccccc3nc2Cl)cc(-c2ccc(Cl)cc2Cl)nc1Cl [4e, 2-Chloro-4-(2-chloroquinolin-3-yl)-6-(2,4-dichlorophenyl) nicotinonitrile] | 11.5 ± 0.56 µM | 55.5 ± 2.71 µM | 35.1 ± 1.73 µM | 65.1 ± 3.08 µM | 1.42 ± 0.07 µM | ~2.5 fold | –
4 | O=c1[nH]cc(F)c(=O)[nH]1 [5-FU, 5-fluorouracil, reference compound] | 9.42 ± 0.46 µM | 7.75 ± 0.37 µM | 10.3 ± 0.5 µM | 8.01 ± 0.39 µM | – | – | –
5 | COc1ccc(-c2cc(-c3cc4ccccc4nc3Cl)c(C#N)c(=O)[nH]2)cc1 [3c, 4-(2-Chloroquinolin-3-yl)-6-(4-methoxyphenyl)-2-oxo-1,2-dihydropyridine-3-carbonitrile] | 14.1 ± 0.68 µM | 25.4 ± 1.2 µM | 25.8 ± 1.3 µM | 18.3 ± 0.89 µM | 0.79 ± 0.04 µM | – | –
6 | N#Cc1c(-c2cc3ccccc3nc2Cl)cc(-c2ccccc2)[nH]c1=O [3a, 4-(2-Chloroquinolin-3-yl)-2-oxo-6-phenyl-1,2-dihydropyridine-3-carbonitrile] | 11.6 ± 0.57 µM | 60 ± 2.93 µM | 26.9 ± 1.28 µM | 49.9 ± 2.36 µM | 0.9 ± 0.04 µM | – | –
7 | N#Cc1c(-c2cc3ccccc3nc2Cl)cc(-c2ccccc2)nc1Cl [4a, 2-Chloro-4-(2-chloroquinolin-3-yl)-6-phenylnicotinonitrile] | 10 ± 0.49 µM | 75.7 ± 3.74 µM | 35.3 ± 1.67 µM | 50 ± 2.44 µM | 1.24 ± 0.06 µM | about 2 fold | –
8 | N#Cc1c(-c2cc3ccccc3nc2Cl)cc(-c2ccc(Br)cc2)nc1Cl [4d, 6-(4-Bromophenyl)-2-chloro-4-(2-chloroquinolin-3-yl) nicotinonitrile] | 6.95 ± 0.34 µM | 8.5 ± 0.42 µM | 14.1 ± 0.7 µM | 8.35 ± 0.42 µM | 0.46 ± 0.02 µM | – | 2 times
9 | N#Cc1c(-c2cc3ccccc3nc2Cl)cc(-c2ccc(Cl)cc2Cl)[nH]c1=O [3e, 4-(2-Chloroquinolin-3-yl)-6-(2,4-dichlorophenyl)-2-oxo-1,2-dihydropyridine-3-carbonitrile] | 11.6 ± 0.57 µM | 45.9 ± 2.18 µM | 25.9 ± 1.25 µM | 50.7 ± 2.5 µM | 2.31 ± 0.11 µM | – | –
10 | N#Cc1c(-c2cc3ccccc3nc2Cl)cc(-c2ccc(Br)cc2)[nH]c1=O [3d, 6-(4-Bromophenyl)-4-(2-chloroquinolin-3-yl)-2-oxo-1,2-dihydropyridine-3-carbonitrile] | 16.2 ± 0.77 µM | 19.9 ± 0.96 µM | 20.5 ± 0.97 µM | 20 ± 0.99 µM | 0.72 ± 0.03 µM | – | –
11 | N#Cc1c(-c2cc3ccccc3nc2Cl)cc(-c2cccc(N)c2)nc1Cl [4b, 6-(3-Aminophenyl)-2-chloro-4-(2-chloroquinolin-3-yl) nicotinonitrile] | 12 ± 0.59 µM | 19.2 ± 0.94 µM | 15 ± 0.74 µM | 20.2 ± 0.96 µM | 0.63 ± 0.03 µM | – | –
